In ChEMBL document CHEMBL2439987, “TRPV1 antagonist with high analgesic efficacy: 2-Thio pyridine C-region analogues of 2-(3-fluoro-4-methylsulfonylaminophenyl)propanamides” (Bioorg Med Chem, 2013):
pIC50, pKi: −log10 of the molar value. Activity calls are given as the source filed them. The calls are words filed in the database; no cut-off is given here.

Legend:
[1] = target: T1, Transient receptor potential cation channel subfamily V member 1 (Homo sapiens, UniProt Q8NER1); assay: Antagonist activity at human TRPV1 expressed in CHOK1 cells assessed as inhibition of pH-induced activity by FLIPR assay; format: cell-based, CHO-K1; details: for inhibition: CHO-K1
T1 sequence (Q8NER1 whole entry): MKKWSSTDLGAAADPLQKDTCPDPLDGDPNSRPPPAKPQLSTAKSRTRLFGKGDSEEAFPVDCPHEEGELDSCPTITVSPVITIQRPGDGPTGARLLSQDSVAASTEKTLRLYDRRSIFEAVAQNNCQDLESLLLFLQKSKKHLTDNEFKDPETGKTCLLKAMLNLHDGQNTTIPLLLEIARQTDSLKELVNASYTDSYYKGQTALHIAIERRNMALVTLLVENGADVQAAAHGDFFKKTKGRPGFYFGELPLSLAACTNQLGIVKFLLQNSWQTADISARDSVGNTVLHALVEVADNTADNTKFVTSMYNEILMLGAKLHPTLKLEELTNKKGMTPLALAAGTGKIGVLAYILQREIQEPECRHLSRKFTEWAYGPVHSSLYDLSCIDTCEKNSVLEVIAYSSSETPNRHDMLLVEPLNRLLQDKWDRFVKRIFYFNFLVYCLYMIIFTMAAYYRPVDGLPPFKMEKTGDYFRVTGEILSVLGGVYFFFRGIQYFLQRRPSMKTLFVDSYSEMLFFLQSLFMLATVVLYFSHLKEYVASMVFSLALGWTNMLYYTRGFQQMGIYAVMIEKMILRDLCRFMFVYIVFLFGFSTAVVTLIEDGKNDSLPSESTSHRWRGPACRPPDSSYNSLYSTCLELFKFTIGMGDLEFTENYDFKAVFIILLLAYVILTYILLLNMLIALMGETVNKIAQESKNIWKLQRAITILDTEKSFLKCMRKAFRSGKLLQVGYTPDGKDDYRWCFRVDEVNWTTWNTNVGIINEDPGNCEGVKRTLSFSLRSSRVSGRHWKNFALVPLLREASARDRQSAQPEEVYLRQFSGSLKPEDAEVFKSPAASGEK

[2] = target: T1, Transient receptor potential cation channel subfamily V member 1; assay: Antagonist activity at human TRPV1 expressed in CHOK1 cells assessed as inhibition of capsaicin-induced activity by FLIPR assay; format: cell-based, CHO-K1; details: for pKi: read-out: Ki; for Ki: cho-k1
[3] = tested on: Mus musculus; assay: Inhibition of capsaicin-induced hypothermia in NMRI mouse at 0.3 mg/kg, po administered 15 mins prior challenge measured at 30 mins post-challenge; format: functional, organism-based; set-up: dose 0.3 mg/kg
[4] = tested on: Rattus norvegicus; assay: Analgesic activity in CCI-induced Sprague-Dawley rat neuropathic pain model assessed as reduction in paw withdrawal at 10 mg/kg, po measured 45 mins post compound administration relative to control; format: functional
Procedure, shortened: (§1)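 Chronic constriction injury (Bennett model) of neuropathic pain in rats, read out as cold allodynia. Compound given orally and compared with vehicle. Effect expressed as % maximal possible effect (MPE), with n = 10 per group, mean ± SEM, and p < 0.05 versus vehicle. ED50 taken from the dose–response.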

[5] = tested on: Rattus norvegicus; assay: Analgesic activity in CCI-induced Sprague-Dawley rat neuropathic pain model assessed as reduction in paw withdrawal measured 45 mins after po administration; format: functional; procedure, shortened: as §1
[6] = target: T1, Transient receptor potential cation channel subfamily V member 1; assay: Antagonist activity at human TRPV1 expressed in CHOK1 cells assessed as inhibition of 45 degC heat-induced activity after 5 mins by FLIPR assay; format: cell-based, CHO-K1
[7] = target: T1, Transient receptor potential cation channel subfamily V member 1; assay: Antagonist activity at human TRPV1 expressed in CHOK1 cells assessed as inhibition of N-arachidonoyl dopamine-induced activity after 5 mins by FLIPR assay

Structure (SMILES)	pIC50 [1]	pKi [2]	inhibition [1]	other results
CC(C(=O)NCc1ccc(C(F)(F)F)nc1SCCCN1CCCC1)c1ccc(NS(C)(=O)=O)c(F)c1 (centres undefined)	6.51	8.48		
CC(C(=O)NCc1ccc(C(F)(F)F)nc1SCc1cccs1)c1ccc(NS(C)(=O)=O)c(F)c1 (centres undefined)		7.82	inactive	
Cc1ccc(CSc2nc(C(F)(F)F)ccc2CNC(=O)C(C)c2ccc(NS(C)(=O)=O)c(F)c2)cc1 (centres undefined)	6.12	8.49		
CC(C(=O)NCc1ccc(C(F)(F)F)nc1SCCCN1CCOCC1)c1ccc(NS(C)(=O)=O)c(F)c1 (centres undefined)			inactive	Ki [2]: Not Active
CC(C(=O)NCc1ccc(C(F)(F)F)nc1SC1CCCCC1C)c1ccc(NS(C)(=O)=O)c(F)c1 (centres undefined)		8.72	inactive	
COc1ccc(CSc2nc(C(F)(F)F)ccc2CNC(=O)C(C)c2ccc(NS(C)(=O)=O)c(F)c2)cc1 (centres undefined)	6.55	8.64		
CC(C(=O)NCc1ccc(C(F)(F)F)nc1SCCCN1CCCCC1)c1ccc(NS(C)(=O)=O)c(F)c1 (centres undefined)	6.60	8.52		
C[C@H](C(=O)NCc1ccc(C(F)(F)F)nc1SC1CCCCC1)c1ccc(NS(C)(=O)=O)c(F)c1	< 6.00	9.40		inhibition [3]: Active; %max [4]: 75%; Activity [5]: Dose-dependent effect; ED50 ([5]; 0.75 h): 0.19 mg/kg; pIC50 [6]: 7.65; pKi [7]: 10.30
COC(=O)CCSc1nc(C(F)(F)F)ccc1CNC(=O)C(C)c1ccc(NS(C)(=O)=O)c(F)c1 (centres undefined)	5.96	7.32		
CC(C(=O)NCc1ccc(C(F)(F)F)nc1SCCC(=O)N1CCCC1)c1ccc(NS(C)(=O)=O)c(F)c1 (centres undefined)		7.07	inactive	
CC(C(=O)NCc1ccc(C(F)(F)F)nc1SCCCN(C)C)c1ccc(NS(C)(=O)=O)c(F)c1 (centres undefined)	5.82	7.56		
CC(C(=O)NCc1ccc(C(F)(F)F)nc1SCC(F)(F)F)c1ccc(NS(C)(=O)=O)c(F)c1 (centres undefined)		8.37	inactive	
CC(C(=O)NCc1ccc(C(F)(F)F)nc1SC1CCCC1)c1ccc(NS(C)(=O)=O)c(F)c1 (centres undefined)		8.92	inactive	
CC(C(=O)NCc1ccc(C(F)(F)F)nc1SCC1CCCCC1)c1ccc(NS(C)(=O)=O)c(F)c1 (centres undefined)	6.60	8.64		
CC(C(=O)NCc1ccc(C(F)(F)F)nc1S(=O)(=O)C1CCCCC1)c1ccc(NS(C)(=O)=O)c(F)c1 (centres undefined)			inactive	Ki [2]: Not Active
CC(C(=O)NCc1ccc(C(F)(F)F)nc1SCc1cccc(C(F)(F)F)c1)c1ccc(NS(C)(=O)=O)c(F)c1 (centres undefined)	7.15	8.41		
CC(C(=O)NCc1ccc(C(F)(F)F)nc1SCCCO)c1ccc(NS(C)(=O)=O)c(F)c1 (centres undefined)				Ki [2]: Not Active

Further lines, with some results ahead:

pIC50 [1]	pKi [2]	inhibition [1]	Structure (SMILES)	other results
6.17	8.06		CC(C(=O)NCc1ccc(C(F)(F)F)nc1SCc1ccc(Cl)cc1)c1ccc(NS(C)(=O)=O)c(F)c1 (centres undefined)	
5.89	7.55		C[C@H](C(=O)NCc1ccc(C(C)(C)C)cc1)c1ccc(NS(C)(=O)=O)c(F)c1	
	9.00	inactive	CCC1CCC(Sc2nc(C(F)(F)F)ccc2CNC(=O)C(C)c2ccc(NS(C)(=O)=O)c(F)c2)CC1 (centres undefined)	
6.21	8.31		CC(C(=O)NCc1ccc(C(F)(F)F)nc1SCc1ccccc1Cl)c1ccc(NS(C)(=O)=O)c(F)c1 (centres undefined)	
7.09	9.15		CC(C)CCSc1nc(C(F)(F)F)ccc1CNC(=O)C(C)c1ccc(NS(C)(=O)=O)c(F)c1 (centres undefined)	
	7.36	inactive	C[C@@H](C(=O)NCc1ccc(C(F)(F)F)nc1SC1CCCCC1)c1ccc(NS(C)(=O)=O)c(F)c1	
		inactive	CC(C(=O)NCc1ccc(C(F)(F)F)nc1SCCC(=O)O)c1ccc(NS(C)(=O)=O)c(F)c1 (centres undefined)	Ki [2]: Not Active
6.74	9.30		CC1CCC(Sc2nc(C(F)(F)F)ccc2CNC(=O)C(C)c2ccc(NS(C)(=O)=O)c(F)c2)CC1 (centres undefined)	
6.95	8.72		CC(C(=O)NCc1ccc(C(F)(F)F)nc1SCCc1ccccc1)c1ccc(NS(C)(=O)=O)c(F)c1 (centres undefined)	
6.93	8.64		CC(C(=O)NCc1ccc(C(F)(F)F)nc1SCCOc1ccccc1)c1ccc(NS(C)(=O)=O)c(F)c1 (centres undefined)	
7.02	8.60		CCCCCSc1nc(C(F)(F)F)ccc1CNC(=O)C(C)c1ccc(NS(C)(=O)=O)c(F)c1 (centres undefined)	
		inactive	CC(C(=O)NCc1ccc(C(F)(F)F)nc1SC1CCCCC1)c1ccc(NS(C)(=O)=O)c(F)c1 (centres undefined)	
7.17	8.15		CC(C(=O)NCc1ccc(C(F)(F)F)nc1SCCCBr)c1ccc(NS(C)(=O)=O)c(F)c1 (centres undefined)	
6.14	8.25		CCCCCCSc1nc(C(F)(F)F)ccc1CNC(=O)C(C)c1ccc(NS(C)(=O)=O)c(F)c1 (centres undefined)	
6.66	8.54		CC1CCN(CCCSc2nc(C(F)(F)F)ccc2CNC(=O)C(C)c2ccc(NS(C)(=O)=O)c(F)c2)CC1 (centres undefined)	
	7.84	inactive	CC(C(=O)NCc1ccc(C(F)(F)F)nc1SCc1ccco1)c1ccc(NS(C)(=O)=O)c(F)c1 (centres undefined)	
7.05	8.59		CC(C(=O)NCc1ccc(C(F)(F)F)nc1SC1CCC(C(C)(C)C)CC1)c1ccc(NS(C)(=O)=O)c(F)c1 (centres undefined)	
		inactive	CC(C(=O)NCc1ccc(C(F)(F)F)nc1[S+]([O-])C1CCCCC1)c1ccc(NS(C)(=O)=O)c(F)c1 (centres undefined)	Ki [2]: Not Active
